Assay outcomes: PubChem BioAssay, several laboratories
An excerpt weighted towards active compounds, which were near 2.2% of everything screened.
MT stabilizer: microtubule stabilizers in HeLa cells, primary screen, imaging, high-content imaging; AID 2205, 2009; HeLa tubulin immunostaining HCS, 24 h; share of cells brighter than vehicle mean+2SD; 200,000 tested, 0.83% active; % tubulin-high responders, % at 10 µM;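 active means plate Z-score above 3 for both tubulin-high and condensed-nucleus cell shares, with cell loss under 80%, at 10 µM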;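 further: anti alpha tubulin signal scored within the nucleus-defined area of each cell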
APP 5UTR inh: inhibitors of APP translation via 5'UTR reporter, primary screen, APP 5'UTR luciferase, SH-SY5Y cells; 190,000 tested, 0.82% active; SH-SY5Y APP 5'UTR-luciferase reporter, luminescence; inhibition, % at 2 µM;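 active means inhibition above a set limit, derived from the sample mean plus 3 SD, cut at about 45% in these data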
Ba/F3 V617F tox: reduced viability of JAK2V617F-dependent Ba/F3 cells, primary screen, JAK2V617F inhibitor project, cell-based, Ba/F3 EpoR-JAK2V617F, luminescence; ATP luminescence; inhibition, % at 5.6 µM; 220,000 tested, 1.1% active; AID 1446, 2008;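 active means inhibition above the campaign mean plus 3 SD over all tested compounds, cut at about 24% in these data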;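 further: cytokine-independent growth of Ba/F3 cells driven by EpoR plus mutant JAK2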
IEC-6 cytotox: cytotoxicity in IEC-6 intestinal epithelial cells, primary screen, cytotoxicity control for KLF5 inhibitor project, cell-based, luminescence; IEC-6 cytotoxicity, luminescence viability; inhibition, % at 5 µM; 290,000 tested, 0.78% active
bCat nuc transl: modulators of beta-catenin nuclear translocation, primary screen, imaging, HeLa cells, immunofluorescence, high-content; nuclear translocation activity, % at 5 µM; AID 1665, 2009; 190,000 tested, 0.3% active;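 active means nuclear translocation activity above 50% at 5 µM, with a well cell count of 50 or more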;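 further: per-cell ratio of nuclear to cytoplasmic median beta-catenin stain intensity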
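Test system: human HeLa cells, endogenous beta-catenin. Times: 24 h compound exposure, 37°C. Measured by: beta-catenin immunofluorescence imaging with DAPI.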
BaF3 tox: parental Ba/F3 cell viability inhibition, counter-screen for JAK2V617F inhibitor project, murine pro-B, CellTiter-Glo luminescence; CellTiter-Glo ATP luminescence; inhibition, % at 5.6 µM; 220,000 tested, 1.1% active; AID 1486, 2009;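 active means inhibition above a per-campaign cutoff, the mean inhibition of all tested compounds plus 3 SD, cut at about 27% in these data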
IEC-6 tox confirm: cytotoxic compounds in IEC-6 epithelial cells, confirmation, cytotoxicity control, cell-based, luminescence; shares compounds with IEC-6 cytotox; IEC-6 rat intestinal epithelial viability; inhibition, % at 5 µM; 1,900 tested, 63% active; AID 1907, 2009
A number is an active result; n = inactive; x = not tested or not shown. Unless noted, no stated cut-off is given here; in the data, active means inhibition above about 22%; inactive means the rest.

SMILES	MT stabilizer	APP 5UTR inh	Ba/F3 V617F tox	IEC-6 cytotox	bCat nuc transl	BaF3 tox	IEC-6 tox confirm
CCOCCOC(=O)c1[nH]c2c(c1C)C(=O)CC(c1ccccc1)C2 (centres undefined)	x	x	x	91.2	x	x	76.2
Cc1cc(C)c2nc(N3C(=O)C(O)=C(C(=O)c4ccco4)C3c3ccco3)sc2c1 (centres undefined)	x	x	x	n	x	x	x
COc1ccc(NC(=O)CC23CC4CC(CC(Br)(C4)C2)C3)c(OC)c1	x	x	x	n	x	x	x
CN(C(=O)CNC(=O)c1ccc(Br)o1)C1CCCCC1	x	x	x	n	x	x	x
COC(=O)CCC(=O)c1ccn(S(=O)(=O)c2ccccc2)c1	x	x	x	n	x	x	x
CC(C)c1c(C(=O)N/N=C/c2ccc3c(c2)OCO3)nnn1-c1nonc1N	x	x	x	n	x	x	x
O=c1[nH]c(=O)n([C@H]2C[C@H](O)[C@@H](CO)O2)cc1C(F)(F)F	n	58.7	96.3	84.8	x	87.6	80.0
Cc1ccc(S(=O)(=O)N(CC(=O)NCC2CCCO2)Cc2ccc(F)cc2)cc1 (centres undefined)	x	x	x	n	x	x	x
O=C(NCc1cccc(Cl)c1)c1cc(COc2ccc3ncccc3c2)on1	n	n	n	n	n	n	x
C#CCSc1nccc(-c2nn(-c3ccc(C)cc3)ccc2=O)n1	n	x	n	n	n	n	x
CCN(CC(=O)NCc1ccc(F)cc1)C(=O)/C=C/c1ccc(OC)c(S(=O)(=O)NC(C)C)c1	x	x	x	72.9	x	x	49.9
COC(=O)C1=C(C)C(c2ccc(OC)cc2OC)NC(=O)N1 (centres undefined)	n	n	n	n	n	n	x
COc1ccc(C2CC(=O)N(C)c3ccccc3S2)cc1 (centres undefined)	n	n	n	24	n	n	n
COc1ccc(/C=C/C(=O)c2cc(F)ccc2OC(=O)c2ccccc2)cc1OC	n	89.5	n	46.2	x	n	37.0
COc1ccc(-n2nc(C#N)c(Cl)cc2=O)cc1	n	94.9	n	29.1	n	n	n
COc1cccc(Cn2c(NCc3cccnc3)nc3c2c(=O)n(C)c(=O)n3C)c1	n	n	90.7	87.7	n	90.0	81.0
CCC(=O)NC(c1ccc(OC)cc1)c1c(O)ccc2ccccc12 (centres undefined)	18	n	n	23	n	n	n
c1ccc(C2c3[nH]c4ccccc4c3CCN2Cc2cccn2-c2ccccn2)nc1 (centres undefined)	x	x	n	n	n	n	x
CC(=O)NC(c1ccc(C)cc1)c1cc(Cl)c2cccnc2c1O (centres undefined)	x	x	x	94	x	x	69
CCOC(=O)C(C)Oc1cccc2c(=O)n(CC(=O)NCc3ccco3)ccc12 (centres undefined)	n	93.6	77.1	77.1	72.7	68.4	51.9
Cc1ccc(NC(=O)c2cccc3c2C(=O)N(C2CCCCC2)C3)c(Cl)c1	x	x	x	n	x	x	x
Cc1cccc(/C=C(\c2nc3ccccc3[nH]2)S(=O)(=O)c2ccccc2)c1	n	n	n	25	n	n	32
COc1ccc(N2CCN(C(=O)NCc3cccc(OC)c3)CC2)cc1	x	x	x	n	x	x	x
Cc1ccc2nc(NCc3ccccc3)[nH]c2c1	22	n	85	82	n	76	51
CC(=O)N1CCN(CC(=O)Nc2cccc(S(=O)(=O)N3CCCCCC3)c2)CC1	n	n	n	n	n	n	x
C/C(=N\Nc1ncnc2sc(C)c(C)c12)c1ccccn1	x	x	x	91	x	x	94
Cc1cc(-c2ccccc2)c(C#N)c(SCC(N)=O)n1	n	n	n	n	n	n	x
CC1Cc2cc(/C(O)=C3/C(=O)C(=O)N(CCN4CCOCC4)C3c3ccc([N+](=O)[O-])cc3)ccc2O1 (centres undefined)	x	x	x	n	x	x	x
COC(/C(=N/O)c1ccc(Cl)cc1)c1ccccc1 (centres undefined)	x	x	x	28	x	x	n
O=c1[nH]c2ccccc2nc1NCc1ccccc1	x	x	x	n	x	x	x
